Source: ChEMBL document CHEMBL5252546, “Salutaxel, a Conjugate of Docetaxel and a Muramyl Dipeptide (MDP) Analogue, Acts as Multifunctional Prodrug That Inhibits Tumor Growth and Metastasis” (J Med Chem, 2018)
Calls of active or inactive are those of the source. The rule behind the calls is not given here.

Experiments:
4T1 [1] = experiment: Antitumor activity against mouse 4T1 cells implanted in BALB/c mouse assessed as increase in tumor NOD1 expression level at 5.7 mg/kg,iv administrated once per week for 4 weeks in presence of compound 5b by western blot assay; format: functional, organism-based
In short: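 Tumour-bearing BALB/c mice (4T1 cells into mammary fat pad) given iv saline vehicle or test agents once weekly for 4 weeks. Tumours excised and probed by western blot for MMP9, MMP2 and NOD1, β-actin as loading control. Bands averaged over five mice per group; representative of two independent experiments.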

4T1 [2] = experiment: Antitumor activity against mouse 4T1 cells implanted in BALB/c mouse assessed as decrease in lung metastasis at 5.7 mg/kg,iv administrated once per week for 4 weeks in presence of compound 5b by H and E staining based assay; format: functional, organism-based
In short: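 BALB/c mice bearing orthotopic mammary fat pad 4T1 tumors, dosed iv weekly for 4 weeks with saline vehicle as control. Lung sections stained with hematoxylin and eosin and examined by light microscopy at 40× for metastasis, inflammatory infiltration and alveolar wall thickening.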

[3] = Toxicity in BALB/c mouse xenografted with human A549/Taxol cells assessed as body weight loss at 5.7 mg/kg,iv administrated once per week for 3 weeks; format: organism-based, A549/TR; details: in vivo, 504 h
In short: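 Nude BALB/c nu/nu mice received subcutaneous human tumour cells into the right flank. Dosing started at mean tumour volume of 100–120 mm3, iv once weekly for 3 weeks; the taxane arm was an equimolar control. Body weight and overt side effects were monitored. Mean ± SEM, n = 8.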

[4] = Tmax in mouse tumor implanted with mouse 4T1 cells at 5.7 mg/kg,iv measured upto 72 hrs; format: ADME, organism-based, Neoplasm
4T1 [5] = experiment: Antitumor activity against mouse 4T1 cells implanted in BALB/c mouse assessed as decrease in tumor MMP2 expression level at 5.7 mg/kg,iv administrated once per week for 4 weeks in presence of MDA-205 by western blot assay; format: functional, organism-based
In short: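 4T1 cells injected into mammary fat pads of BALB/c mice. Saline vehicle or test article given iv once weekly for 4 weeks. Spleen, lung and tumor lysates immunoblotted for MMP2/MMP9 with β-actin as loading control. Bands averaged over five mice per group, representative of two independent experiments.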

[6] = Half life in mouse plasma implanted with mouse 4T1 cells at 10 mg/kg,iv measured upto 72 hrs; format: ADME, organism-based
[7] = AUC (0-t) in female Beagle dog at 2 mg/kg,iv measured upto 24 hrs; format: ADME, organism-based, Canis lupus familiaris; design: dose 2 mg/kg, time < 24 hrs, route iv; details: in vivo
In short: (§1)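 Single iv dose: rats 2, 4 or 8 mg/kg by intravenous injection; Beagle dogs 1, 2 or 4 mg/kg by intravenous infusion. Plasma concentration–time data were analysed by sex and pooled. Reported parameters: Cmax, Tmax, AUC0−t, AUC0−∞, MRT0−∞, t1/2, CL, Vss, given as mean ± SD.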

[8] = Half life in rat at 8 mg/kg,iv measured upto 24 hrs; format: ADME, organism-based; details: in vivo
[9] = Toxicity in Beagle dog assessed as decrease in blood pressure at 1 to 4 mg/kg,iv; format: organism-based, Canis lupus familiaris; details: in vivo, dose 1-4 mg/kg
[10] = Half life in female Beagle dog at 4 mg/kg,iv measured upto 24 hrs; format: ADME, organism-based, Canis lupus familiaris; details: in vivo
[11] = Tmax in female rat at 4 mg/kg,iv measured upto 24 hrs; format: ADME, organism-based; details: in vivo
[12] = AUC (0-t) in rat at 4 mg/kg,iv measured upto 24 hrs; format: ADME, organism-based; design: time < 24 hrs, dose 4 mg/kg, route iv; details: in vivo; in short: as §1
[13] = Toxicity in BALB/c mouse xenografted with human A549/Taxol cells assessed as body weight loss at 10 mg/kg,iv administrated once per week for 3 weeks; format: organism-based, A549/TR; details: in vivo, 504 h
[14] = AUC (0-t) in female Beagle dog at 4 mg/kg,iv measured upto 24 hrs; format: ADME, organism-based, Canis lupus familiaris; design: dose 4 mg/kg, time < 24 hrs, route iv; details: in vivo; in short: as §1
[15] = Toxicity in Beagle dog assessed as decrease in body temperature at 1 to 4 mg/kg,iv; format: organism-based, Canis lupus familiaris; details: in vivo, dose 1-4 mg/kg
[16] = Prodrug conversion in mouse tumor implanted with mouse 4T1 cells assessed as MRT of docetaxel at 4 mg/kg,iv measured upto 72 hrs; format: ADME, organism-based, Neoplasm; details: in vivo
[17] = Volume of distribution at steady state in female rat at 2 mg/kg,iv measured upto 24 hrs; format: ADME, organism-based; details: in vivo, read-out: Vdss
[18] = Stability in human hepatocyte assessed as compound remaining at 3 uM incubated upto 120 mins; format: ADME, cell-based; details: hepatocytes, 2 h
[19] = Volume of distribution at steady state in male Beagle dog at 2 mg/kg,iv measured upto 24 hrs; format: ADME, organism-based, Canis lupus familiaris; details: in vivo, read-out: Vdss
[20] = Toxicity in BALB/c mouse xenografted with human MDA-MB-231 cells assessed as body weight loss at 10 mg/kg,iv administrated once per week for 3 weeks; format: organism-based; details: in vivo, 504 h
[21] = Drug excretion in rat feces at 4 mg/kg,iv measured upto 72 hrs; format: ADME, organism-based; details: faeces, read-out: Drug excretion
[22] = Stability in dog hepatocyte assessed as compound remaining at 3 uM incubated upto 120 mins; format: ADME, cell-based, Canis lupus familiaris; details: hepatocytes, 2 h
[23] = Cmax in female rat at 4 mg/kg,iv measured upto 24 hrs; format: ADME, organism-based; design: time < 24 hrs, dose 4 mg/kg, route iv; details: in vivo
In short: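 Rats were given a single iv injection at 2, 4 or 8 mg/kg. Plasma parent drug and released docetaxel were followed over time. Cmax, Tmax, AUC, MRT, t1/2, CL and Vss were reported for males, females and all animals combined.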

4T1 [24] = experiment: Antitumor activity against mouse 4T1 cells implanted in BALB/c mouse assessed as decrease in serum MMP9 level at 20 mg/kg,iv administrated once per week for 4 weeks by ELISA; format: functional, organism-based
In short: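 4T1 fat-pad model in BALB/c mice, iv 5–20 mg/kg once weekly for 4 weeks, with vehicle and naive groups; serum MMP9, TIMP-1, IL-6 and S100A9 measured by mouse ELISA kits.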

[25] = MRT (0 to infinity) in male rat at 2 mg/kg,iv measured upto 24 hrs; format: ADME, organism-based; details: in vivo
[26] = Cmax in female Beagle dog at 2 mg/kg,iv measured upto 24 hrs; format: ADME, organism-based, Canis lupus familiaris; design: dose 2 mg/kg, time < 24 hrs, route iv; details: in vivo
In short: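 Beagle dogs were given a single iv infusion at 1, 2 or 4 mg/kg. Plasma parent drug and released docetaxel were followed over time. Cmax, Tmax, AUC, MRT, t1/2, CL and Vss were reported by sex and for all dogs combined.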

4T1 [27] = experiment: Antitumor activity against mouse 4T1 cells xenografted with BALB/c mouse assessed as inhibition of tumor growth at 10 mg/kg,iv administrated once per week for 4 weeks; format: functional; details: 4T1, 672 h
In short: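 4T1 cells injected into the mammary fat pad of BALB/c mice; iv saline vehicle or 5, 10 or 20 mg/kg once weekly for 4 weeks; body weight, tumour volume, tumour weight, lung metastatic nodule count and metastasis score recorded; n = 10, mean ± SEM, ANOVA and Student's t test.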

[28] = AUC (0-t) in mouse tumor implanted with mouse 4T1 cells at 10 mg/kg,iv measured upto 72 hrs; format: ADME, organism-based, Neoplasm; design: time < 72 hrs, dose 10 mg/kg, route iv
In short: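 4T1 tumor-bearing mice (4T1 cells implanted in the mammary fat pad) received a single iv dose of 10 mg/kg. Plasma and tumor tissue were sampled up to 72 h, with n = 6. Levels of parent and of released docetaxel were measured. AUC came from noncompartmental analysis, reported as mean ± SD.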

MDA-MB-435 = experiment: Antiproliferative activity against human MDA-MB-435 cells assessed inhibition of cell growth incubated for 72 hrs by SRB assay; format: functional, cell-based; details: MDA-MB-435, 72 h
[29] = AUC (0-infinity) in female Beagle dog at 1 mg/kg,iv measured upto 24 hrs; format: ADME, organism-based, Canis lupus familiaris; design: dose 1 mg/kg, time < 24 hrs, route iv; details: in vivo; in short: as §1
A549 = experiment: Antiproliferative activity against human A549 cells assessed inhibition of cell growth incubated for 72 hrs by SRB assay; format: functional, cell-based; details: A549, 72 h

Q: For CC(=O)O[C@@]12CO[C@@H]1C[C@H](O)[C@@]1(C)C(=O)[C@H](O)C3=C(C)[C@@H](OC(=O)[C@H](O)[C@@H](NC(=O)OC(C)(C)C)c4ccccc4)C[C@@](O)([C@@H](OC(=O)c4ccccc4)[C@H]21)C3(C)C [DOCETAXEL ANHYDROUS], which Activity (4T1 [1]) is on record?
A: inactive

Q: What about the Activity (4T1 [2]) of the same compound?
A: Active

Q: What about the Activity [3] of the same compound?
A: Non-Toxic

Q: What about the Tmax [4] of the same compound?
A: 30 min

Q: What about the Activity (4T1 [5]) of the same compound?
A: inactive

Q: With CC(=O)O[C@@]12CO[C@@H]1C[C@H](O)[C@@]1(C)C(=O)[C@H](O)C3=C(C)[C@@H](OC(=O)[C@H](OC(=O)CCC(=O)NCCCC[C@H](NC(=O)CC[C@@H](NC(=O)[C@H](C)NC(=O)/C=C/c4ccc(F)cc4Cl)C(N)=O)C(=O)O)[C@@H](NC(=O)OC(C)(C)C)c4ccccc4)C[C@@](O)([C@@H](OC(=O)c4ccccc4)[C@H]21)C3(C)C as the compound, how does the half-life [6] read?
A: 41.4 min

Q: And the AUC(0-t) at 24 h [7]?
A: 6970 ng·h/mL

Q: And the half-life [8]?
A: 18.3 min

Q: And the Activity [9]?
A: Toxic

Q: And the half-life [10]?
A: 33.8 min

Q: What about the Tmax [11] of the same compound?
A: 4.98 min

Q: And the AUC(0-t) at 24 h [12]?
A: 16900 ng·h/mL

Q: And the Activity [13]?
A: Non-Toxic

Q: What about the AUC(0-t) at 24 h [14] of the same compound?
A: 20300 ng·h/mL

Q: What about the Activity [15] of the same compound?
A: Toxic

Q: What about the MRT [16] of the same compound?
A: 87.4 h

Q: And the Vd [17]?
A: 0.067 L/kg

Q: And the Stability [18]?
A: Stable

Q: What about the Vd [19] of the same compound?
A: 0.09 L/kg

Q: And the Activity [20]?
A: Non-Toxic

Q: And the dose excreted at 72 h [21]?
A: 69.9%

Q: And the Stability [22]?
A: Stable

Q: What about the Cmax [23] of the same compound?
A: 30500 ng/mL

Q: What about the Activity (4T1 [24]) of the same compound?
A: Active

Q: What about the MRT inf [25] of the same compound?
A: 13.9 min

Q: And the Cmax [26]?
A: 14700 ng/mL

Q: And the inhibition in vivo at 10 mg/kg (4T1 [27])?
A: 37%

Q: What about the AUC(0-t) at 72 h [28] of the same compound?
A: 0.11 µM·h

Q: And the IC50 (MDA-MB-435)?
A: 16.3 nM

Q: What about the AUC(0-inf) [29] of the same compound?
A: 1640 ng·h/mL

Q: What about the IC50 (A549) of the same compound?
A: 16.3 nM
